Source: ChEMBL document CHEMBL5321249, “Appraisal of Fungus-Derived Xanthoquinodins as Broad-Spectrum Anti-Infectives Targeting Phylogenetically Diverse Human Pathogens” (J Nat Prod, 2023)

Columns and labels:
[1] = tested on: Cryptosporidium parvum; assay: Antiparasitic activity against Nanoluciferase-tagged Cryptosporidium parvum infected in human HCT-8 cells assessed as inhibition of parasite growth incubated for 48 hrs by NanoGlo luciferase reagent based assay; format: functional, organism-based; details: HCT-8, 48 h
Outline: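 HCT-8 cells grown 48 h to 50–75% confluence; calf-propagated oocysts activated 15 min in 10% bleach at room temperature, DPBS-washed, 5 × 10^3 per well in RPMI-1640 with 10% heat-inactivated FBS and penicillin-streptomycin plus graded compound, 48 h at 37 °C, 5% CO2. Lysed monolayers read with Nano-Glo; growth relative to infected untreated wells, no-parasite background; variable-slope sigmoidal EC50.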

[2] = tested on: Plasmodium falciparum; assay: Antimalarial activity against asynchronous Plasmodium falciparum Dd2 infected in human A+ erythrocytes incubated for 72 hrs by SYBR Green I dye based assay; format: functional, organism-based; details: Dd2, Erythrocyte
[3] = tested on: Mycoplasma genitalium; assay: Antibacterial activity against Mycoplasma genitalium G37 assessed as bacterial growth inhibition incubated for 6 to 7 days by microbroth dilution assay; format: functional, organism-based; details: Mycoplasmoides genitalium
Outline: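 M. genitalium G37 from frozen stock grown 2 days in SP-4 broth at 37 °C, 5% CO2, to log phase; 0.45 μm-filtered, diluted 1:200 in SP-4 with 7.5% FBS, ~10^4 CFU per well with 2-fold serial compound dilutions in triplicate.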

[4] = Cytotoxicity against human HepG2 cells incubated for 48 hrs by MTS based assay; format: toxicity, cell-based
[5] = tested on: Trichomonas vaginalis; assay: Antiparasitic activity against Trichomonas vaginalis Donne PRA-98 incubated for 17 hrs by glutaraldehyde/propidium iodide/acridine orange staining based high-content imaging analysis; format: functional, organism-based; details: Donne PRA-98, 17 h
[6] = Selectivity index, ratio of EC50 for cytotoxicity against human HepG2 cells to EC50 for antimalarial activity against asynchronous Plasmodium falciparum Dd2 infected in human A+ erythrocytes; format: toxicity, cell-based; details: read-out: Ratio EC50
Outline: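 SI is HepG2 EC50 over P. falciparum Dd2 EC50. Asynchronous-stage parasites were assayed by SYBR Green I fluorescence with chloroquine-treated and untreated controls, and EC50 came from dose–response fits. HepG2 cytotoxicity used an MTS absorbance assay in triplicate up to 25 μM, with a 5% Triton X-100 zero-viability control and a no-treatment control.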

[7] = Selectivity index, ratio of EC50 for cytotoxicity against human HepG2 cells to EC50 for antibacterial activity against Mycoplasma genitalium G37; format: cell-based; details: read-out: Ratio EC50
Outline: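 SI is HepG2 EC50 over M. genitalium G37 EC50. G37 (~10^4 CFU/well) was grown in SP-4 broth with 7.5% FBS against 2-fold serial dilutions in triplicate for 6–7 days at 37 °C, 5% CO2. Genomes were quantified by 16S rRNA qPCR against untreated wells. HepG2 cytotoxicity used an MTS assay in triplicate, maximum 25 μM, with Triton X-100-lysed and untreated controls.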

[8] = Selectivity index, ratio of EC50 for cytotoxicity against human HepG2 cells to EC50 for antiparasitic activity against Nanoluciferase-tagged Cryptosporidium parvum infected in human HCT-8 cells assessed as inhibition of parasite growth; format: toxicity, cell-based; details: read-out: Ratio EC50
Outline: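 For the parasite, 5 × 10^3 bleach-activated Nanoluciferase-tagged oocysts per well infected HCT-8 monolayers at 50–75% confluence in RPMI-1640 with 10% FBS. They were incubated 48 h at 37 °C, 5% CO2, then lysed for luminescence. Growth was expressed as percent of infected untreated wells and fitted by variable-slope sigmoidal dose–response.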

[9] = Selectivity index, ratio of EC50 for cytotoxicity against human HepG2 cells to EC50 for antiparasitic activity against Trichomonas vaginalis Donne PRA-98; format: toxicity, cell-based; details: read-out: Ratio EC50
Outline: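 Trichomonads (4 × 10^4 per well) under microaerophilic conditions were treated with compound at no more than 0.5% DMSO for 17 h. Cells were then fixed with glutaraldehyde, propidium iodide and acridine orange, shaken, incubated 3 h at 37 °C, and counted by high-content imaging.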

| Structure (SMILES) | EC50 [2] | EC50 [5] | EC50 [1] | EC50 [3] | EC50 at 48 h [4] | selectivity ratio [6] | selectivity ratio [7] | selectivity ratio [8] | selectivity ratio [9] |
| --- | --- | --- | --- | --- | --- | --- | --- | --- | --- |
| CCOc1ccc2cc(-c3nn(CC4CCN(C)CC4)c4ncnc(N)c34)ccc2c1 |  |  | 1.1 µM |  |  |  |  |  |  |
| Cc1cc(O)c2c(c1)[C@@H]([C@H]1c3cc(C)cc(O)c3C(=O)c3c(O)cc(O)cc31)c1cc(O)cc(O)c1C2=O | 1.65 µM | > 10 µM | > 7.2 µM | > 10 µM | 13.8 µM | 8.6 |  |  |  |
| COC(=O)[C@]1([C@@H]2CCC(=O)O2)CC(=O)c2c(cc3c(c2O)[C@@H]2C=C[C@@]4(C3)C(=O)c3cc(C)cc(O)c3C(=O)[C@]4(O)C2=O)O1 | > 5 µM | > 10 µM | > 6 µM | > 10 µM | > 25 µM |  |  |  |  |
| COC(=O)[C@]1([C@@H]2CCC(=O)O2)CC(=O)c2c(O)cc(C)cc2O1 | > 5 µM | > 10 µM | > 40 µM | > 10 µM | > 25 µM |  |  |  |  |
| COC(=O)[C@]12Oc3c(c(O)cc4c3[C@@H]3C=C[C@@]5(C4)C(=O)c4cc(C)cc(O)c4C(=O)[C@]5(O)C3=O)C(=O)C1=C(O)CC[C@@H]2O | > 5 µM | > 10 µM | > 10 µM | > 10 µM | > 25 µM |  |  |  |  |
| Cc1cc(O)c2c(c1)[C@@H]([C@@H]1c3cc(C)cc(O)c3C(=O)c3c(O)cc(O)cc31)c1cc(O)cc(O)c1C2=O (relative stereo) | 1.12 µM | > 10 µM | > 2.4 µM | > 10 µM | 10.2 µM | 9.1 |  |  |  |
| CC[C@H]1OC(=O)[C@H](C)[C@@H](O[C@H]2C[C@@](C)(OC)[C@@H](O)[C@H](C)O2)[C@H](C)[C@@H](O[C@@H]2O[C@H](C)C[C@H](N(C)C)[C@H]2O)[C@](C)(O)C[C@@H](C)CN(C)[C@H](C)[C@@H](O)[C@]1(C)O [AZITHROMYCIN] |  |  |  | 0.0005 µM |  |  |  |  |  |
| Cc1ncc([N+](=O)[O-])n1CCO [METRONIDAZOLE] |  | 3.5 µM |  |  |  |  |  |  |  |
| COC(=O)[C@@]12Oc3cc4c(c(O)c3C(=O)C1=C(O)CC[C@@H]2O)[C@@H]1C=C[C@@]2(C4)C(=O)c3cc(C)cc(O)c3C(O)=C2C1=O [XANTHOQUINODIN A1] | 0.29 µM | 3.9 µM | 5.2 µM | 0.13 µM | > 25 µM | > 86 | > 62.5 | > 4.8 | > 6.4 |
| COC(=O)[C@]12Oc3cc4c(c(O)c3C(=O)C1=C(O)CC[C@@H]2O)[C@@H]1C=C[C@@]2(C4)C(=O)c3cc(C)cc(O)c3C(O)=C2C1=O [XANTHOQUINODIN A2] | 0.5 µM | 6.8 µM | 3.5 µM | 0.12 µM | > 25 µM | > 50 | > 125 | > 7.1 | > 3.7 |

The next lines start with results.

| EC50 [2] | EC50 [5] | Structure (SMILES) | EC50 [1] | EC50 [3] | EC50 at 48 h [4] | selectivity ratio [6] | selectivity ratio [7] | selectivity ratio [8] | selectivity ratio [9] |
| --- | --- | --- | --- | --- | --- | --- | --- | --- | --- |
| > 5 µM | > 10 µM | COC(=O)[C@@]12Oc3cc4c(c(O)c3C(=O)C1=C(O)CC[C@@H]2O)[C@@H]1C=C[C@@]2(C4)C(=O)c3cc(C)cc(O)c3C(=O)[C@]2(O)C1=O | > 10 µM | > 10 µM | > 25 µM |  |  |  |  |
| > 5 µM | > 10 µM | COC(=O)[C@]1([C@@H](O)CCC(=O)O)CC(=O)c2c(cc3c(c2O)[C@@H]2C=C[C@@]4(C3)C(=O)c3cc(C)cc(O)c3C(O)=C4C2=O)O1 | > 10 µM | > 10 µM | > 25 µM |  |  |  |  |
| > 5 µM | > 10 µM | COC(=O)[C@]1([C@@H](O)CCC(=O)O)CC(=O)c2c(cc3c(c2O)[C@@H]2C=C[C@@]4(C3)C(=O)c3cc(C)cc(O)c3C(=O)[C@]4(O)C2=O)O1 | > 10 µM | > 10 µM | > 25 µM |  |  |  |  |
| > 5 µM | > 10 µM | COC(=O)[C@@]12Oc3cc4c(c(O)c3C(=O)[C@]1(O)C(=O)CC[C@@H]2O)[C@@H]1C=C[C@@]2(C4)C(=O)c3cc(C)cc(O)c3C(=O)[C@]2(O)C1=O | > 10 µM | > 10 µM | > 25 µM |  |  |  |  |
| > 5 µM | > 10 µM | COC(=O)[C@]1([C@@H]2CCC(=O)O2)CC(=O)c2c(cc3c(c2O)[C@@H]2C=C[C@@]4(C3)C(=O)c3cc(C)cc(O)c3C(O)=C4C2=O)O1 [XANTHOQUINODIN A3] |  |  | > 25 µM |  |  |  |  |
